From PubChem BioAssay
DENV2 CPE rescue – protects cells from dengue virus 2 cytopathic effect; DENV2-infected cells, cytopathic effect rescue, plate reader; CPE inhibition, % at 9.99 µM; actives 1.7% (n = 350,000); in the data active means CPE inhibition above about 20%, passing the limit was not always enough; inconclusive means no clear call, values can overlap the other calls; tested in BHK-21 cells;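 further: 0% = median of neutral control wells and 100% = median of positive control wells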
Statin myotox sup – suppression of simvastatin myotoxicity. C2C12 myotubes + simvastatin, ATP luminescence, 48 h; scaled: DMSO 0, geranylgeraniol control 100. rescue of ATP level, % at 7.49 µM. actives 0.78% (n = 330,000). AID 602340;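 active means mean ATP rescue above about 67%, or every replicate alone reaching that limit, limit read from the data, passing the limit was not always enough; inconclusive means no clear call, values can overlap the other calls; inactive means mean under the limit and some replicate under it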;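 further: myotubes were challenged with 10 µM simvastatin during compound exposure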
ERp5 block – blocks human ERp5 reductase activity on insulin. Q15084. ERp5 insulin aggregation, absorbance 650 nm, 90 min. inhibition, % at 9.99 µM. actives 0.05% (n = 350,000). AID 651711;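 active means mean replicate inhibition above about 25%, with every replicate also reaching it, limit read from the data, passing the limit was not always enough; inconclusive means only one of those two criteria met; inactive means neither criterion met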
Target sequence (Q15084 whole entry, looked up): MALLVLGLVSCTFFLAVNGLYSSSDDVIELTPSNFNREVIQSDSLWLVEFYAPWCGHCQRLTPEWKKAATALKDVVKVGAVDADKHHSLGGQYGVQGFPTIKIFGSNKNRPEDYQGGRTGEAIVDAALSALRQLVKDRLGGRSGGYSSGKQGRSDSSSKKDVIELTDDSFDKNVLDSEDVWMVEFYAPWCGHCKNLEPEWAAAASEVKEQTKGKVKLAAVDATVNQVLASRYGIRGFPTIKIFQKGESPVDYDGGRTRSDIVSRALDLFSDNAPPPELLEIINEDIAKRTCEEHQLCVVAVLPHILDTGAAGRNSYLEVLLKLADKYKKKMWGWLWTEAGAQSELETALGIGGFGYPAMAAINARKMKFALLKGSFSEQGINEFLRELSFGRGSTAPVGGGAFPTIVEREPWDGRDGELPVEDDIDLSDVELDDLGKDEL
Cneo AK release – causes C. neoformans cell lysis; adenylate kinase release luminescence, 4 h; normalised: neutral wells 0, clomiphene wells 100; lysis activity, % at 15 µM; actives 0.2% (n = 360,000);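 active means mean lysis activity across replicates of at least 80%, whatever share of replicates individually reach that level; inactive means mean lysis activity below 80%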
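Assay system: log-phase C. neoformans yeast / Quantity: yeast cell density of 5 × 10^6 cells/mL / Medium: fresh YPD growth medium / Compound: single dose / Timing: static 4 h at 37 °C with compound, 1 h detection / Measured by: adenylate kinase release luminescence / Read-out: lysis from increased AK signal / Benchmarks: Clomiphene as positive lysis control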
PDI inh – PDI (human) enzyme inhibition | P07237 | PDI insulin aggregation turbidity, A650, 90 min | inhibition, % at 10 µM | actives 0.052% (n = 350,000) | AID 588391;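 active means mean inhibition across replicates of 30% or more, whatever share of single replicates reach that level; inconclusive means mean inhibition below 30% while every single replicate reaches 30%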
F508del corr – CFTR F508del correction in bronchial cells | activity (quench increase), % at 7.58 µM | actives 0.36% (n = 350,000) | AID 720511 | CFBE cells, YFP halide quenching; stimulated with forskolin plus potentiator P3; % fluorescence drop versus neutral controls;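 active means mean added fluorescence quench of at least 8% versus neutral control, with both replicates also reaching 8%; inconclusive means only one of the mean or replicate conditions met; inactive means mean below 8% and not both replicates reaching 8%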;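 further: cells transiently co-express mutant CFTR-F508del with the halide-sensitive YFP; corrector assay measuring rescue of mutant channel to the surface after 24 h compound exposure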
Active calls of the source: *; ? = inconclusive; nt = no result shown. Shown are actives, neighbours in structure and some others; about 2.3% of the full set was active somewhere.

SMILES | DENV2 CPE rescue | Statin myotox sup | ERp5 block | Cneo AK release | PDI inh | F508del corr
Cc1noc(C)c1S(=O)(=O)Nc1ccc2c(c1)C(=O)N([C@@H](C)CO)C[C@@H](C)[C@@H](CN(C)C(=O)Nc1ccccc1)OCCCC[C@@H](C)O2 | 95* | nt | 2 | -4 | nt | -1
CCCCOC(=O)Cn1c(=O)c2c(nc3n2CCCCN3c2ccc(C)cc2)n(C)c1=O | nt | 103* | nt | -3 | 5 | nt
O=S(=O)(NCc1csc(-c2cccs2)n1)c1cccc(C(F)(F)F)c1 | -4 | 131* | -6 | 1 | 2 | -2
COc1ccccc1NC(=O)N(C)C[C@H]1OCc2ccccc2-c2c(n(C)c3ccccc23)C(=O)N([C@@H](C)CO)C[C@@H]1C | -9 | nt | -3 | -3 | nt | -3
CCCNC(=O)Nc1ccc2c(c1)OC[C@@H](C)N(Cc1ccc(-c3ccccn3)cc1)C[C@H](C)[C@@H](OC)CN(C)C2=O | -1 | 11 | nt | 2 | nt | 2
COc1cc(/C=C/C(=O)Nc2nnc(CC(C)(C)C)s2)cc(OC)c1OC | 100* | -25 | -3 | 6 | 2 | -3
CCC(=O)N1[C@H](CO)[C@H](c2ccc(C#CC3CCCCC3)cc2)[C@@H]1CNC(C)C | -3 | nt | 4 | nt | nt | 3
Cc1ccc(S(=O)(=O)c2cccc(S(=O)(=O)N3CCOCC3)c2)cc1S(=O)(=O)N1CCOCC1 | nt | nt | nt | 1 | -15 | nt
CN(CC(=O)Nc1ccc(F)cc1)C(=O)CCc1nc2sc3c(c2c(=O)[nH]1)CCCC3 | 19 | 9 | -2 | -1 | 1 | -1
CO[C@H]1CN(C)C(=O)c2ccc(NC(=O)C3CCC3)cc2OC[C@H](C)N(C(=O)CN(C)C)C[C@@H]1C | -5 | nt | -10 | nt | nt | -3
C[C@@H]1CN([C@H](C)CO)C(=O)Cc2cc(NS(=O)(=O)c3ccc(Cl)cc3)ccc2O[C@H]1CN(C)Cc1ccc2c(c1)OCO2 | 1 | 84* | 7 | -2 | nt | -1
COc1cc2c[n+](C)c3c4ccccc4ccc3c2cc1OC | 6 | -93 | -15 | nt | 1 | 9.7*
CCOc1ccc(C(F)(F)F)cc1NC(=O)COc1ccc(C(F)(F)F)cc1[N+](=O)[O-] | nt | -8 | nt | 1 | 1 | nt
O=S(=O)(c1cccc(F)c1)N1CC[C@@H]2[C@H](CO)Nc3ccc(C#Cc4ccccc4F)cc3[C@@H]21 | 24* | -6 | -1 | 9 | nt | 1
CCCCc1cc(=O)oc2cc(C)cc(OCC(=O)N3CCC(C(N)=O)CC3)c12 | 61* | -16 | 5 | -2 | nt | 0
COc1ccc(OCCNS(=O)(=O)c2ccc3oc4ccccc4c3c2)cc1 | nt | 101* | nt | 1 | -2 | nt
CO[C@@H]1CN(C)C(=O)c2ccc(NS(=O)(=O)c3ccc(Cl)cc3)cc2OC[C@H](C)N(C)C[C@@H]1C | 13 | -3 | 6 | -2 | nt | 1
CCC(=O)N1CC2(C1)[C@H](c1ccc(-c3cccc(F)c3)cc1)[C@@H](CO)N2CC1CC1 | 3 | nt | -1 | nt | nt | 0
O=C(C[C@H]1CC[C@@H]2[C@H](COC[C@H](O)CN2S(=O)(=O)c2ccccc2)O1)NCCN1CCCC1 | 28* | nt | 7 | nt | nt | 0
CC[C@@]1(C(=O)OC)N[C@H](CN(C)C(=O)NC(C)C)[C@@H]2C(=O)N(Cc3ccccc3)C(=O)[C@@H]21 | 7 | 7 | 4 | -1 | -7 | -3
CC=Cc1ccc2n(c1=O)C[C@@H]1[C@@H](CO)[C@H](C(=O)NCCC)[C@H]2N1Cc1cccnc1 (mixture of isomers) | 4 | -2 | -8 | 45 | nt | -4
CN(C)CCn1c2ccccc2c2nc3ccc([N+](=O)[O-])cc3cc21 | -11 | nt | -5 | -1 | 9 | 13*
C[C@H]1CN([C@@H](C)CO)S(=O)(=O)c2ccc(C#CC3(O)CCCC3)cc2O[C@H]1CN(C)C(=O)c1ccncc1 | 5 | -12 | 14 | 0 | nt | 1
Cc1ccc(/C=N/N2CCN(Cc3ccc(Cl)cc3)CC2)o1 | nt | 81* | nt | -1 | -22 | nt
CC(C)c1cn(CC[C@H]2CC[C@H](NC(=O)C3CCC3)[C@@H](CO)O2)nn1 | -5 | 6 | 2 | -2 | nt | 0
SMILES | DENV2 CPE rescue | Statin myotox sup | ERp5 block | Cneo AK release | PDI inh | F508del corr
Cc1ccc(Cn2cc(CN3CC(N(C)C)CS3(=O)=O)nn2)cc1 (stereo not drawn) | 23* | nt | 0 | nt | nt | 0
ONC=Nc1cccc2nonc12 | nt | 146* | nt | 1 | 0 | nt
CC(=O)N(C)C[C@@H]1Oc2cc(Br)ccc2S(=O)(=O)N([C@@H](C)CO)C[C@@H]1C | -7 | -5 | 2 | 49 | nt | 4
COc1ccc(-c2cnc3c(NC=O)cc(-c4ccc(F)cc4)cn23)cc1OC | -3 | -20 | 1 | -1 | -13 | 1
COc1cccc(NC(=O)Nc2ccc3c(c2)C(=O)N(C)C[C@@H](OC)[C@@H](C)CN(CC2CC2)[C@H](C)CO3)c1 | 9 | 9 | 2 | -5 | nt | 0
COc1ccc(-c2csc(NC(=O)C3CSC4(C)CCC(=O)N34)n2)cc1 (stereo not drawn) | 0 | 2 | 6 | -1 | -16 | -1
Cc1ncc[nH]1 | 57* | 9 | 1 | -3 | nt | 1
Cc1ccccc1N1C(=O)Cc2ccccc2C1=O | -3 | -20 | 3 | 3 | 2 | 1
C[C@H]1CN([C@@H](C)CO)C(=O)c2c(c3ccccc3n2C)-c2ccccc2CO[C@H]1CN(C)C(=O)CCN(C)C | -3 | -2 | 2 | 45 | nt | 3
COc1ccc(-c2ccc([C@@H]3[C@H]4CN(CC5CCOCC5)CCCCN4[C@H]3CO)cc2)cc1 | 63* | 0 | 9 | -1 | nt | -1
O=C(CSCc1ccccc1)Nc1ccc2c(c1)OCO2 | nt | 24 | nt | -3 | 2 | nt
C/C=C/c1ccc([C@H]2[C@@H](CO)N(C(C)=O)[C@H]2CNC(=O)c2ccccc2)cc1 | 24* | 27 | -4 | 1 | nt | 0
O=C1c2ccccc2C(=O)N1CCC(c1ccc(F)cc1)c1ccco1 (stereo not drawn) | nt | 77* | nt | -3 | -14 | nt
O=C(C[C@@H]1C=C[C@@H](NS(=O)(=O)c2ccc(F)cc2)[C@@H](CO)O1)NC1CCC1 | 1 | -1 | 5 | 58 | nt | 2
